# Screening results: PubChem, Johns Hopkins Ion Channel Center
# Only some compounds are listed: those with a hit (about 2.3% of all), similar ones and a draw of the others.
# TRPC6 inh = inhibitors of mouse TRPC6 channel; Q61143; HEK293-TRPC6, membrane potential dye, ACh-evoked depolarization; stronger effect = lower value; B-score at 10 µM; hit rate 1.1% among 310,000; AID 2553;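 active = B-score under library mean minus 3 SD, initial fluorescence not abnormally high, positive integrated signal ratio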;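 note: B-score derived from integrated fluorescence ratio over the kinetic read; more negative B-score means stronger inhibition of depolarization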
# TRPC6 activator = activators of mouse TRPC6 channel; Q61143; HEK293-TRPC6 membrane potential dye fluorescence; stronger effect = higher value; B-score at 10 µM; hit rate 0.13% among 310,000;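 active = B-score of the integrated fluorescence ratio above library mean plus 3 SD, and starting fluorescence ratio within library mean plus 5 SD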;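 note: higher score means more depolarization so channel activation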
# TRPC4 inh = TRPC4 (mouse) channel inhibition | Q9QUQ5 | HEK293 TRPC4beta/mu-opioid, DAMGO-evoked Fluo4 calcium flux; stronger effect = lower value | B-score at 10 µM | hit rate 0.39% among 300,000 | AID 2247;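 active = B-score over 3 SD under the library average, no early fluorescence shift, positive overall ratio signal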
# Target sequence (Q9QUQ5 whole entry, looked up): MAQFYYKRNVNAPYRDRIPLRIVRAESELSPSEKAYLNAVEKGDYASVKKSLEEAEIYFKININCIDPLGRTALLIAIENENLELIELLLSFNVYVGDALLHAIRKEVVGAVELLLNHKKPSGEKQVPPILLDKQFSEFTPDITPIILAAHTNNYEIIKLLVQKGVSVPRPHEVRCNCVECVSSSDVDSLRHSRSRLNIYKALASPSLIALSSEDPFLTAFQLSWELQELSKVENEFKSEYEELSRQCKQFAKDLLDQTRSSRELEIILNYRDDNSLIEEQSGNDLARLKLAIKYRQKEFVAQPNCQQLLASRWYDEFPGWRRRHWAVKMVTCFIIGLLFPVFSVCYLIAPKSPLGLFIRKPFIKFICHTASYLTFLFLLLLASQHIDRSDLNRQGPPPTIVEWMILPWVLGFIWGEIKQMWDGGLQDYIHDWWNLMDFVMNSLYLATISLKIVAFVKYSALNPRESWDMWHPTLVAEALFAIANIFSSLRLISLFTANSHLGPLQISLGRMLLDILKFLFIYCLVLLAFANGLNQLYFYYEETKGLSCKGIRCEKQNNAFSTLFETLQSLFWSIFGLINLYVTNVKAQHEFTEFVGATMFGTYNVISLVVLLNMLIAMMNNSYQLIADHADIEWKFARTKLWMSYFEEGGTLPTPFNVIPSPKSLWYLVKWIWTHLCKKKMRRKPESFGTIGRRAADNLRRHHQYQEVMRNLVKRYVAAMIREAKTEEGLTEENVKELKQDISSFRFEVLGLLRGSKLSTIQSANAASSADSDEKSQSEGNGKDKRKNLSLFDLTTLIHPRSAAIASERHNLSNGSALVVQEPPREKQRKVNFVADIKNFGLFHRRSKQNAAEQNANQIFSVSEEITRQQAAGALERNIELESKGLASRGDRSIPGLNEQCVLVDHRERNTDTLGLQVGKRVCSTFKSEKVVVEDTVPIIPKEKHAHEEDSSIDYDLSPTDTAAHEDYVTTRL
#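 Material: HEK293 cells with stable TRPC4beta plus mu-opioid receptor expression / Probe or stimulus: DAMGO in two steps, submaximal then maximal / Compound: single concentration per test compound / Technique: kinetic Fluo4 fluorescence imaging of calcium influx / Read-out: per-well B score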
# TRPC4 PAM = allosterically enhances the mouse TRPC4 cation channel. HEK293 TRPC4beta/mu-opioid, DAMGO EC20, Fluo-4 Ca2+ flux; stronger effect = higher value. AID 2227. hit rate 0.42% among 310,000. B-score at 10 µM;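 active = B-score of calcium response area above 5 SD of library B-scores, with initial fluorescence ratio within 5 SD of library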;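 note: B-score of integrated fluorescence ratio over time as area under calcium response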
# TRPC4 act = opens the mouse TRPC4 cation channel; Q9QUQ5; HEK293 TRPC4beta/mu-opioid, Fluo4 calcium fluorescence; stronger effect = higher value; B-score at 10 µM; hit rate 0.49% among 310,000;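 active = B-score above 5 SD of library B-scores, and initial fluorescence ratio not above library mean plus 5 SD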;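 note: positive B-score marks a calcium rise read as TRPC4 activation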
#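 Assay system: HEK293 stable line with TRPC4beta plus mu-opioid receptor. Times: dye 45 min RT, read 110 s. Measured by: kinetic Fluo4 calcium fluorescence. Measure: B score of integrated ratio. Controls: assay buffer as low control, maximal DAMGO as high control.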
# TRPC4 spec 2 = mouse TRPC4 off-target activity of TRPC6 inhibitors, second screen; shares compounds with TRPC6 inh; HEK293 TRPC4/MOR, membrane potential dye fluorescence; channel activated by saturating DAMGO dose; inhibition, % at 10 µM; hit rate 42% among 920;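 active = compounds whose fluorescence signal differed from control wells by over 3 SD, either direction, in both duplicate plates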
# TRPC4 spec = mouse TRPC4 off-target activity of TRPC6 inhibitors. HEK293 TRPC4/mu-opioid, membrane potential fluorescence. activity change, negative = inhibition, % at 10 µM. shares compounds with TRPC6 inh. hit rate 61% among 920;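 active = rise or fall in signal beyond 3 SD of buffer-only wells in both replicate plates, either sign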;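 note: integrated kinetic ratio of fluorescence range over baseline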
# HEK293 MPD ctr 2-1 = second counter-screen for TRPC6 inhibitors: parental HEK293 cells | AID 2779 | hit rate 31% among 920 | parental HEK293 membrane potential dye fluorescence; maximal acetylcholine challenge after compound addition | signal change vs control, % at 10 µM | shares compounds with TRPC6 inh;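 active = membrane potential signal moving either way by over 3 SD of the maximum-effect control, in both duplicate plates, meaning non-specific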
# HEK293 MPD ctr-1 = parental HEK293 nonspecific activity of TRPC6 inhibitors. shares compounds with TRPC6 inh. AID 2780. membrane potential signal change, % at 10 µM. hit rate 60% among 920. parental HEK293 membrane potential dye fluorescence;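 active = membrane potential signal shifting up or down by more than 3 SD of buffer-only wells, on both duplicate plates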
# HEK293 MPD ctr-2 = checks TRPC6 modulator effects in parental HEK293 cells | shares compounds with TRPC6 inh | membrane potential dye fluorescence | membrane potential signal change, % at 10 µM | hit rate 51% among 2,400 | AID 488924;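 active = membrane potential signal moves up or down beyond 5 SD from buffer-only wells, on both duplicate plates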
# HEK293 MPD ctr 2-2 = parental HEK293 nonspecific activity of TRPC6 modulators, second screen; shares compounds with TRPC6 inh; membrane potential dye fluorescence; after compound, maximal acetylcholine stimulation; inhibition, % at 10 µM; hit rate 14% among 2,400;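 active = membrane potential signal drops by more than 5 SD from the mean control signal, in both duplicate plates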;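 note: plate controls were acetylcholine ECmax control wells for no effect and buffer only wells for full effect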
# TRPC4/MOR mod = tests whether TRPC6 modulators also affect mouse TRPC4; shares compounds with TRPC6 inh; HEK293 TRPC4/mu-opioid, membrane potential fluorescence; hit rate 69% among 2,400; percent change from control (negative = decrease, positive = increase), % at 10 µM; AID 488927;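 active = membrane potential signal moved up or down beyond 5 SD of buffer control wells, in both duplicate plates, actives on both sides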;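 note: plate controls were assay buffer wells for no effect and DAMGO maximal-effect wells for full effect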
# TRPC4/MOR inh 2 = mouse TRPC4 off-target activity of TRPC6 modulators, second screen. shares compounds with TRPC6 inh. HEK293 TRPC4/mu-opioid, membrane potential dye fluorescence; stimulated with maximal-effect DAMGO. inhibition, % at 10 µM. hit rate 55% among 2,400;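 active = drop in membrane potential signal beyond 5 SD of the control wells in both duplicate plates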;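 note: TRPC4 counter screen for TRPC6 hits run under conditions tuned for TRPC6 not TRPC4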
# TRPC6 inh conf = confirmation of mouse TRPC6 inhibitors | shares compounds with TRPC6 inh | HEK293-TRPC6, membrane potential dye, ACh-evoked depolarization | inhibition, % at 10 µM | hit rate 43% among 3,300 | AID 488960;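 active = fluorescence ratio falls more than 5 SD below the full-stimulation control mean, in both duplicate runs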;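 note: integrated fluorescence ratio of peak minus minimum over baseline after agonist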
# TRPC6 act confirm = confirmation of mouse TRPC6 activators. HEK293-TRPC6 membrane potential dye fluorescence, FDSS. hit rate 11% among 2,800. shares compounds with TRPC6 inh. activation, % at 10 µM. AID 488961;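 active = ratio signal rise beyond 5 SD above unstimulated control wells' mean, seen in both duplicate runs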;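 note: plate controls were buffer EC0 wells for no effect and acetylcholine ECmax response for full effect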
# The depositor's hits bear a star; i = inactive; . = no result shown.
SMILES,TRPC6 inh,TRPC6 activator,TRPC4 inh,TRPC4 PAM,TRPC4 act,HEK293 MPD ctr-2,HEK293 MPD ctr 2-2,TRPC4/MOR mod,TRPC4/MOR inh 2,TRPC6 inh conf,TRPC6 act confirm,others
CCOC(=O)C1(Cc2ccccc2C)CCCN(C(=O)COC)C1 (stereo unspecified),i,i,i,i,i,.,.,.,.,.,.,
N=c1c(C(=O)NCC2CCCO2)cc2c(=O)n3ccccc3nc2n1Cc1cccnc1 (stereo unspecified),-7.5*,i,i,i,i,i,84%*,-100%*,33%*,50%*,i,
COc1ccccc1N1CCN(C(=O)c2sc3ncnc(N4CCN(c5ccccn5)CC4)c3c2C)CC1,i,i,i,i,i,.,.,.,.,.,.,
CN(C)CCNc1nc(-c2ccccc2)nnc1C(F)(F)F,i,i,i,i,i,.,.,.,.,.,.,
Cc1cccc(N2CCN(C(=O)C(C)n3nc(C)n4c(cc5occc54)c3=O)CC2)c1C (stereo unspecified),-5.1*,i,i,i,i,i,i,14%*,i,i,.,
COc1ccc(S(=O)(=O)NC(C)C(=O)Nc2ccc3c(c2)OCCO3)cc1OC (stereo unspecified),-6.1*,i,i,i,i,i,i,i,i,i,i,
CC(C)NC(=O)c1cc2ccccc2o1,i,i,i,i,i,.,.,.,.,.,.,
COCCC(=O)N1CCC(Oc2ccc(C(=O)NC(C)CCn3cccn3)cc2)CC1 (stereo unspecified),i,i,i,i,i,.,.,.,.,.,.,
COc1ccc(CCNC(=O)Cn2nnc(-c3cccs3)n2)cc1OC,-5.8*,i,i,i,i,i,i,i,i,i,i,
COc1ccc(CCNC(=O)CSc2n[nH]c(N)n2)cc1,i,i,i,i,i,.,.,.,.,.,.,
O=C(O)C(Cc1c[nH]c2ccccc12)NS(=O)(=O)c1ccc(Cl)c(C(F)(F)F)c1 (stereo unspecified),i,i,i,i,i,.,.,.,.,.,.,
CC(/C=C/c1ccccc1)=N\NC(=O)c1ccc(Br)cc1,i,i,i,i,i,.,.,.,.,.,.,
Cc1cc(=O)oc2c(C)c(OCC(=O)NC3CCN(Cc4ccccc4)CC3)ccc12,i,i,i,i,i,.,.,.,.,.,.,
Cc1ccc(NCc2n[nH]c(=S)n2-c2cccc(Cl)c2)cc1,i,i,i,i,i,.,.,.,.,.,.,
CCOc1ccccc1C(C(=O)NC1CCCC1)N(Cc1ccco1)C(=O)CNC(=O)c1ccco1 (stereo unspecified),i,14*,i,i,i,350%*,90%*,78%*,i,.,150%*,
O=C(NNC(=S)NC(=O)c1ccc(Br)cc1)c1cccc([N+](=O)[O-])c1,i,i,i,i,i,.,.,.,.,.,.,
Cc1ccn2cc(-c3ccc4c(c3)NC(=O)CO4)nc2c1,i,i,i,i,i,.,.,.,.,.,.,
CCOCc1nc(C)c(Cl)c(NS(=O)(=O)c2ccc(N)cc2)n1,i,i,i,i,i,.,.,.,.,.,.,
O=C(Oc1ccccc1Cl)c1ccc2c(=O)n3c(nc2c1)CCC3,-5.4*,i,i,i,i,i,i,i,i,i,i,
CCCN(CC(=O)Nc1ccccc1C)C(=O)c1ccc(S(=O)(=O)N2CCCC2)cc1,i,i,i,i,i,.,.,.,.,.,.,
O=S1(=O)CCN(Cc2ccccc2C(F)(F)F)CC1,i,i,i,i,i,.,.,.,.,.,.,
CN1CCN(C2=Nc3cc(Cl)ccc3Nc3ccccc32)CC1,-6.9*,i,i,i,i,.,.,.,.,i,i,TRPC4 spec 2=i;TRPC4 spec=i;HEK293 MPD ctr 2-1=-2.0%*;HEK293 MPD ctr-1=i
Cn1c(=O)c2c(nc(N3CCOCC3)n2CCSc2ncccn2)n(C)c1=O,-5.6*,i,i,i,i,-360%*,i,-56%*,i,i,i,
CN(C)c1ccc(C(=O)N/N=C/c2ccccn2)cc1,-6.6*,i,i,i,i,-159%*,i,-28%*,36%*,i,i,
CCN(CC)CCCOC(=O)C1(c2ccccc2)CCCC1,-9.1*,i,i,i,i,.,.,.,.,60%*,.,TRPC4 spec 2=i;TRPC4 spec=12%*;HEK293 MPD ctr 2-1=12%*;HEK293 MPD ctr-1=12%*
SMILES,TRPC6 inh,TRPC6 activator,TRPC4 inh,TRPC4 PAM,TRPC4 act,HEK293 MPD ctr-2,HEK293 MPD ctr 2-2,TRPC4/MOR mod,TRPC4/MOR inh 2,TRPC6 inh conf,TRPC6 act confirm,others
c1csc(Cc2nc3ccccc3[nH]2)c1,-14*,i,i,i,i,i,i,i,i,i,i,
CCOC(=O)N1CCC(N(C(=O)Nc2ccc(Cl)c(Cl)c2)C(C)CC)CC1 (stereo unspecified),-6.4*,i,i,i,i,i,i,i,i,i,i,
Cc1cc(C)c2c(n1)sc1c(O)cc(=O)[nH]c12,i,i,i,i,i,.,.,.,.,.,.,
CN1CCN(c2ccc(CNC(=O)c3cc4ccccc4o3)cc2)CC1,-5.3*,i,i,i,i,i,i,i,32%*,i,i,
Cc1cc(N2CCOCC2)ccc1/C=C\[N+](=O)[O-],i,15*,i,i,i,260%*,i,32%*,i,i,79%*,
CC(=O)Nc1ccc(CN2CCc3c([nH]c4ccccc34)C2c2ccccn2)cc1 (stereo unspecified),-7.3*,i,i,i,54*,i,i,66%*,70%*,i,i,
